# Data reported in ChEMBL document CHEMBL3826879, “Synthesis and biological evaluation of analogues of the potent ADAM8 inhibitor cyclo(RLsKDK) for the treatment of inflammatory diseases and cancer metastasis” (Bioorg Med Chem, 2016).
# Where a SMILES comes first, the peptide text is derived from it. Bridges are numbered along the chain shown (N, C = ends). [ ]: non-standard residue; d: D form. Arg(NO2) = N=C(NCCC[C@H](N)C(=O)O)N[N+](=O)[O-]; Lys(Me3) = C[N+](C)(C)CCCC[C@H](N)C(=O)O; hArg = N=C(N)NCCCC[C@H](N)C(=O)O; tBuAla = CC(C)(C)C[C@H](N)C(=O)O; Cit = NC(=O)NCCC[C@H](N)C(=O)O; hLeu = CC(C)CC[C@H](N)C(=O)O; β3hS = N[C@@H](CO)CC(=O)O; Nle = CCCC[C@H](N)C(=O)O; Orn = NCCC[C@H](N)C(=O)O; Dab = NCC[C@H](N)C(=O)O; Nva = CCC[C@H](N)C(=O)O; Dap = NC[C@H](N)C(=O)O; βAla = NCCC(=O)O
# Target: T1, Disintegrin and metalloproteinase domain-containing protein 8 (Homo sapiens, UniProt P78325)
# T1 sequence (P78325 whole entry): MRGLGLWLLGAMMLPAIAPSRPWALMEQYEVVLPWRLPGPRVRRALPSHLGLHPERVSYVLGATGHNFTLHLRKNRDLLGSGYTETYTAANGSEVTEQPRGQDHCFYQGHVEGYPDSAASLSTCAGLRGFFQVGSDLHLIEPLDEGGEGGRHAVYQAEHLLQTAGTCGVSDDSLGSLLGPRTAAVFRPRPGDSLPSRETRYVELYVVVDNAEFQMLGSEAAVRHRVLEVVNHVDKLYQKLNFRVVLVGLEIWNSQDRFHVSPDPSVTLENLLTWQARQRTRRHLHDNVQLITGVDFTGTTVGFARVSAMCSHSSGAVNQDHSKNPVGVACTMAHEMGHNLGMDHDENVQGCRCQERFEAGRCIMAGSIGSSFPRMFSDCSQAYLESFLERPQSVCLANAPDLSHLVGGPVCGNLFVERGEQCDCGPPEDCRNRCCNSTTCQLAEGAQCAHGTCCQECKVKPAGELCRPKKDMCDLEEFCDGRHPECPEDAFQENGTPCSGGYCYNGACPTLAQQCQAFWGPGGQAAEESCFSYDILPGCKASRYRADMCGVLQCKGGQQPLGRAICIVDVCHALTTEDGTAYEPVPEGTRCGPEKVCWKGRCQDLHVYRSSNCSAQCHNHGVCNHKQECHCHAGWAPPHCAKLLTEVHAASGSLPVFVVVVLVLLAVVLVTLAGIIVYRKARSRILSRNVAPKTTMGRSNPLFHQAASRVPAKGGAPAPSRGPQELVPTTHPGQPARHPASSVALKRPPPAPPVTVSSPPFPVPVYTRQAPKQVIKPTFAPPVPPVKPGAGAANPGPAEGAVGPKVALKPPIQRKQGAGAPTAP
# Assay: Inhibition of ADAM8 (unknown origin) expressed in African green monkey COS7 cells co-expressing CD23 assessed as inhibition of CD23 shedding after 6 hrs by ELISA
# Type: cell-based, COS-7
# How it was run: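 COS7 cells co-transfected with CD23 and ADAM8 cDNA, seeded at 2 × 10^5 cells/well and exposed to peptide at 10 nM–10 μM for 6 h. Supernatant CD23 measured by sandwich ELISA: biotinylated anti-CD23 monoclonal antibody, 2 h at room temperature, streptavidin–HRP 1 h, TMB substrate, absorbance at 405 nm. Samples in duplicate against 400–12.5 units/mL standards. IC50 derived.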
row,IC50 [µM],Structure (SMILES)
1,0.142,CC(C)CC[C@@H]1NC(=O)[C@H](CCCNC(=N)N)NC(=O)[C@H](CCCCN)NC(=O)[C@H](CC(=O)O)NC(=O)[C@H](CCCCN)NC(=O)C[C@H](CO)NC1=O (cyclo(DKR[hLeu][β3hS]K))
2,> 5,CC(C)C[C@@H]1NC(=O)[C@H](CCCNC(=N)N)NC(=O)[C@H](CCN)NC(=O)[C@H](CC(=O)O)NC(=O)[C@H](CCCCN)NC(=O)CCNC1=O (cyclo(D[Dab]RL[βAla]K))
3,> 5,CC(C)C[C@@H]1NC(=O)[C@H](CCCNC(=N)N)NC(=O)[C@H](CCCN)NC(=O)[C@H](CC(=O)O)NC(=O)[C@H](CCCCN)NC(=O)CCNC1=O (cyclo(D[Orn]RL[βAla]K))
4,0.256,CC(C)(C)C[C@@H]1NC(=O)[C@H](CCCNC(=N)N)NC(=O)[C@H](CCCCN)NC(=O)[C@H](CC(=O)O)NC(=O)[C@H](CCCCN)NC(=O)CCNC1=O (cyclo(DKR[tBuAla][βAla]K))
5,0.452,CCC[C@@H]1NC(=O)[C@H](CCCNC(=N)N)NC(=O)[C@H](CCCCN)NC(=O)[C@H](CC(=O)O)NC(=O)[C@H](CCCCN)NC(=O)CCNC1=O (cyclo(DKR[Nva][βAla]K))
6,0.89,CC(C)C[C@@H]1NC(=O)[C@H](CCCNC(N)=O)NC(=O)[C@H](CCCCN)NC(=O)[C@H](CC(=O)O)NC(=O)[C@H](CCCCN)NC(=O)CCNC1=O (cyclo([Cit]L[βAla]KDK))
7,1.65,CC(C)C[C@@H]1NC(=O)[C@H](CCCNC(=N)N)NC(=O)[C@H](CCCCN)NC(=O)[C@H](CC(=O)O)NC(=O)[C@H](CCCCN)NC(=O)CCNC1=O (cyclo(DKRL[βAla]K))
8,0.22,CC(C)CC[C@@H]1NC(=O)[C@H](CCCNC(=N)N)NC(=O)[C@H](CCCCN)NC(=O)[C@H](CC(=O)O)NC(=O)[C@H](CCCCN)NC(=O)CCNC1=O (cyclo(DKR[hLeu][βAla]K))
9,0.378,CCCC[C@@H]1NC(=O)[C@H](CCCNC(=N)N)NC(=O)[C@H](CCCCN)NC(=O)[C@H](CC(=O)O)NC(=O)[C@H](CCCCN)NC(=O)CCNC1=O (cyclo(DKR[Nle][βAla]K))

# The remaining lines, values behind:
row,Structure (SMILES),IC50 [µM]
1,CC(C)C[C@@H]1NC(=O)[C@H](CCCNC(=N)N)NC(=O)[C@H](CN)NC(=O)[C@H](CC(=O)O)NC(=O)[C@H](CCCCN)NC(=O)CCNC1=O (cyclo(D[Dap]RL[βAla]K)),> 5
2,CC(C)C[C@@H]1NC(=O)[C@H](CCCNC(=N)N[N+](=O)[O-])NC(=O)[C@H](CCCCN)NC(=O)[C@H](CC(=O)O)NC(=O)[C@H](CCCCN)NC(=O)C[C@H](CO)NC1=O (cyclo([Arg(NO2)]L[β3hS]KDK)),1.24
3,CC(C)C[C@@H]1NC(=O)[C@H](CCCNC(=N)N)NC(=O)[C@H](CCCC[N+](C)(C)C)NC(=O)[C@H](CC(=O)O)NC(=O)[C@H](CCCCN)NC(=O)CCNC1=O (cyclo(D[Lys(Me3)]RL[βAla]K)),> 10
4,CC(C)C[C@@H]1NC(=O)[C@H](CCCNC(=N)N)NC(=O)[C@H](CCCCN)NC(=O)[C@H](CC(=O)O)NC(=O)[C@H](CCCCN)NC(=O)C[C@H](CO)NC1=O (cyclo(DKRL[β3hS]K)),0.157
5,CC(C)C[C@@H]1NC(=O)[C@H](CCCCNC(=N)N)NC(=O)[C@H](CCCCN)NC(=O)[C@H](CC(=O)O)NC(=O)[C@H](CCCCN)NC(=O)C[C@H](CO)NC1=O (cyclo(DK[hArg]L[β3hS]K)),0.368
6,CC(C)C[C@@H]1NC(=O)[C@H](CCCNC(N)=O)NC(=O)[C@H](CCCCN)NC(=O)[C@H](CC(=O)O)NC(=O)[C@H](CCCCN)NC(=O)C[C@H](CO)NC1=O (cyclo([Cit]L[β3hS]KDK)),0.192
7,CC(C)C[C@@H]1NC(=O)[C@H](CCCNC(=N)N)NC(=O)[C@H](CCCCN)NC(=O)[C@H](CC(=O)O)NC(=O)[C@H](CCCCN)NC(=O)C[C@@H](C(=O)O)NC1=O (KDKRLD-OH; lactam N-6),0.42
8,CC(C)C[C@@H]1NC(=O)[C@H](CCCNC(=N)N)NC(=O)[C@H](CCCCN)NC(=O)[C@H](CC(=O)O)NC(=O)[C@H](CCCCN)NC(=O)[C@H](CO)NC1=O (cyclo(DKRLSK)),0.24
9,CC(C)C[C@@H]1NC(=O)[C@H](CCCNC(=N)N[N+](=O)[O-])NC(=O)[C@H](CCCCN)NC(=O)[C@H](CC(=O)O)NC(=O)[C@H](CCCCN)NC(=O)CCNC1=O (cyclo([Arg(NO2)]L[βAla]KDK)),2.35
